Test results published in ChEMBL document CHEMBL1155812, “Functionalized pyrrolidine inhibitors of human type II alpha-mannosidases as anti-cancer agents: optimizing the fit to the active site” (Bioorg Med Chem, 2008).
pIC50, pKi: −log10 of the molar value. Calls of active or inactive are those of the source. The calls are words filed in the database; no cut-off is given here.

What was measured:
[1] = Inhibition of jack bean alpha-mannosidase; parameters: species or system Canavalia ensiformis
In short: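 Jack bean enzyme (0.01–0.5 U/mL) preincubated 5 min at 20 °C with inhibitor, then reacted 20 min at 37 °C with increasing 4-nitrophenyl-α-D-mannopyranoside at pH 5.5. Stopped with 0.2 M borate pH 9.8; 4-nitrophenolate read at 410 nm. IC50 found graphically, or Ki and inhibition type from Lineweaver–Burk plots.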

LN-18 = test: (§1) Growth inhibition of human LN18 cells after 24 hrs by MTT assay; format: functional, cell-based
In short: (§2)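 Cells seeded 2 days before in the same medium (glioblastoma lines in DMEM 4.5 g/l glucose, 5% FCS; HCEC with 10% FCS), then exposed to increasing concentrations for 24 h. MTT (5 mg/ml in PBS) was added without medium change for 2 h at 37 °C. Formazan was dissolved in isopropanol-HCl and read at 540 nm. Growth inhibition is the ratio of MTT reduction, treated to untreated. Triplicate wells.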

[2] = target: T1, Lysosomal alpha-mannosidase (Homo sapiens, UniProt O00754); test: Inhibition of alpha-mannosidase in human LN18 cells; format: cell-based
T1 sequence (O00754 whole entry): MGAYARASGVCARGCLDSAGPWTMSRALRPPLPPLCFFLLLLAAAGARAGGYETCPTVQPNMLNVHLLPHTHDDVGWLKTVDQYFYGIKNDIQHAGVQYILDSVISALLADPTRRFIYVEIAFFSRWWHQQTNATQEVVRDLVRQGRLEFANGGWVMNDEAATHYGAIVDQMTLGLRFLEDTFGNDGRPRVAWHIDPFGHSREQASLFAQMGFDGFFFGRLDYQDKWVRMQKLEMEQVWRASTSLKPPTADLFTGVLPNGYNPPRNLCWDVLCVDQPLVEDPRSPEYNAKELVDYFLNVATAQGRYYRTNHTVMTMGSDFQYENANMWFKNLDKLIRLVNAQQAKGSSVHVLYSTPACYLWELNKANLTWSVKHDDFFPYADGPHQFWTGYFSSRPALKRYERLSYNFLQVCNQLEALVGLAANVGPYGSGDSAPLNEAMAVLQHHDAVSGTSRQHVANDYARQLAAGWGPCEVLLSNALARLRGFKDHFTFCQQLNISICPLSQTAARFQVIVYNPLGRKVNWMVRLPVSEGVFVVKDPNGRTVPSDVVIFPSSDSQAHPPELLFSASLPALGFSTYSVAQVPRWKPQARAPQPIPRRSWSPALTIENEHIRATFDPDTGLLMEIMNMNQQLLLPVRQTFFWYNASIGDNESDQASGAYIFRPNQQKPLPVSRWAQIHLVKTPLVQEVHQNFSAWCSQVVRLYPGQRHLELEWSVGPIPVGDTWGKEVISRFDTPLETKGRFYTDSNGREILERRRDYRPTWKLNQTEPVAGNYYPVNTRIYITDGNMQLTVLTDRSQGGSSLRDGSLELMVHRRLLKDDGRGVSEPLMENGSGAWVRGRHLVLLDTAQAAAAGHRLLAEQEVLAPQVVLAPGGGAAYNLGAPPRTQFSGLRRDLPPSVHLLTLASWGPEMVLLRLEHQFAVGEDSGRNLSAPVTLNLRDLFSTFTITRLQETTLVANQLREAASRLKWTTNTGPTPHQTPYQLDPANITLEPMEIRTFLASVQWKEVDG
In short: (§3)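 Cell layers extracted in pH 5.0 phosphate buffer with 0.1% Triton X-100. Extracts were preincubated with increasing inhibitor concentrations (30 min, 37 °C), then given 4-methylumbelliferyl-α-D-mannopyranoside (150 µM final). Fluorescence increase (ex 360/em 460 nm) followed for 30 min at 37 °C. KM was determined first; IC50 and Ki were derived graphically. Swainsonine served as reference.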

[3] = target: T1, Lysosomal alpha-mannosidase; test: Inhibition of alpha-mannosidase in human HCEC; format: cell-based; in short: as §3
[4] = target: T1, Lysosomal alpha-mannosidase; test: Inhibition of alpha-mannosidase in human LNZ308 cells; format: cell-based; in short: as §3
[5] = Growth inhibition of human HCEC after 24 hrs by MTT assay; format: cell-based; conditions: for Activity: human, hcec; in short: as §2
LNZ308 [6] = test: (§4) Growth inhibition of human LNZ308 cells after 24 hrs by MTT assay; format: functional, cell-based; in short: as §2
[7] = Growth inhibition of human LN18 cells at 300 uM after 24 hrs by MTT assay; format: functional; conditions: LN-18, 24 h, read-out: GI; in short: as §2
[8] = Growth inhibition of human LNZ308 cells at 300 uM after 24 hrs by MTT assay; format: functional; conditions: LNZ308, 24 h, read-out: GI; in short: as §2
[9] = Growth inhibition of human HCEC at 300 uM after 24 hrs by MTT assay; format: cell-based; conditions: HCEC cells, read-out: GI; in short: as §2
LNZ308 [10] = test: Decrease in incorporation of [3H]Mann into TCA-precipitable high molecular weight cellular molecule in human LNZ308 cells at 200 uM after 14 hrs; format: functional, cell-based
In short: (§5)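 Cells given 200 µM inhibitor together with [2,3,4,5-3H]-L-Leu or [2,6-3H]-D-Mann (0.4 µCi/ml final). LNZ308 were seeded 10 h before a 14 h exposure; HCEC were exposed for 6 h. Incorporation measured by 10% TCA precipitation, solubilization in 0.1 N NaOH and beta counting. The Mann/Leu ratio of decrease, treated vs. control, was calculated. Triplicate wells, means ± SD.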

[11] = as §1; format: functional, cell-based; conditions: LN-18, 24 h; in short: as §2
HCEC = test: Decrease in incorporation of [3H]Mann into TCA-precipitable high molecular weight cellular molecule in human HCEC at 200 uM after 6 hrs; format: functional, cell-based; in short: as §5
[12] = as §4; format: functional, cell-based; conditions: LNZ308, 24 h; in short: as §2
[13] = Inhibition of drosophila golgi alpha-mannosidase 2
In short: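 It was preincubated 30 min at 20 °C with inhibitor added in DMSO, then given p-nitrophenyl α-mannopyranoside, all at 10% final DMSO and 20 °C. Timed aliquots were stopped with equal-volume 0.5 M sodium carbonate and read at A405. Ki was fitted by nonlinear regression on the linear portion of the time course.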

[14] = Growth inhibition of melanoma cells; format: functional, cell-based; conditions: Melanoma tumor cell line

O=C1N[C@H](CN[C@@H](CO)c2ccccc2)[C@@H](O)[C@H]1O
pKi [1]: 5.40 | Activity (LN-18): inactive | pIC50 [2]: 3.46 | pIC50 [3]: 4.12 | pIC50 [4]: 4.30 | Activity [5]: Not Active | Activity (LNZ308 [6]): inactive

O=C(OC[C@H](NC[C@H]1NC(=O)[C@H](O)[C@@H]1O)c1ccccc1)c1ccc(Br)cc1
inhibition of growth at 300 µM [7]: 59% | inhibition of growth at 300 µM [8]: 51% | pIC50 [2]: 3.12 | pIC50 [3]: 4.12 | pIC50 [4]: 3.82 | inhibition at 24 h, 300 µM [9]: 85%

CN1C(=O)[C@H](O)[C@H](O)[C@H]1CN[C@@H](COC(=O)c1ccc(Br)cc1)c1ccccc1
Activity (LNZ308 [10]): Active | pIC50 [11]: 3.84 | pIC50 [2]: 4.12 | pIC50 [3]: 6.12 | pIC50 [4]: 5.12 | Activity (HCEC): Active | pIC50 ([5]; Homo sapiens, HCEC): 4.00 | pIC50 [12]: 3.76

O[C@H]1[C@H]2[C@H](O)CCCN2C[C@H]1O [TRIDOLGOSIR]
pIC50 [1]: 7.40 | pKi [1]: 6.81 | pIC50 [2]: 7.30 | pIC50 [3]: 8.00 | pIC50 [4]: 7.70 | pIC50 [13]: 7.40 | pKi [13]: 7.70

OC[C@H](NC[C@H]1NC[C@H](O)[C@@H]1O)c1ccccc1
pIC50 [2]: 4.30 | pKi [2]: 4.49 | pIC50 [3]: 4.60 | pKi [3]: 4.63 | pIC50 [4]: 4.30 | pKi [4]: 4.38 | pIC50 [13]: 4.10 | pKi [13]: 4.17

O=C(OC[C@H](NC[C@H]1NC[C@H](O)[C@@H]1O)c1ccccc1)c1ccc(Br)cc1
pIC50 [2]: 3.70 | pIC50 [3]: 4.12 | pIC50 [4]: 4.12 | pIC50 [14]: 3.90

CN1C(=O)[C@H](O)[C@H](O)[C@H]1CN[C@@H](CO)c1ccccc1
pKi [1]: 6.69 | Activity (LN-18): inactive | pIC50 [2]: 5.70 | pKi [2]: 5.49 | pIC50 [3]: 6.30 | pKi [3]: 6.17 | pIC50 [4]: 6.30 | pKi [4]: 6.26 | Activity [5]: Not Active | Activity (LNZ308 [6]): inactive
